Laboratory results as given in ChEMBL document CHEMBL1125777, “Nonpeptidic angiotensin II antagonists: synthesis and in vitro activity of a series of novel naphthalene and tetrahydronaphthalene derivatives” (J Med Chem, 1991).
pIC50: −log10 of the molar value.

Assays:
Oryctolagus cuniculus = species on record: Oryctolagus cuniculus; test: Inhibition of all induced contractions of rabbit aortic rings; format: functional; conditions: Aorta
Outline: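 Thoracic aorta rings (2-3 mm) from male Chinchilla rabbits (2-2.5 kg), 2 g resting tension, modified Krebs-Henseleit, 37 °C, 95% O2/5% CO2, equilibrated ≥1 h. Isometric contraction to 10 nM angiotensin II every 20 min. After two control responses, graded compound concentrations (3-4 per ring) applied 5 min before each challenge. DMSO vehicle controls.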

[1] = target: T1, Type-1 angiotensin II receptor B (Rattus norvegicus, UniProt P29089); test: Binding affinity against Angiotensin II receptor in rat smooth muscle cell preparations
T1 sequence (P29089 whole entry): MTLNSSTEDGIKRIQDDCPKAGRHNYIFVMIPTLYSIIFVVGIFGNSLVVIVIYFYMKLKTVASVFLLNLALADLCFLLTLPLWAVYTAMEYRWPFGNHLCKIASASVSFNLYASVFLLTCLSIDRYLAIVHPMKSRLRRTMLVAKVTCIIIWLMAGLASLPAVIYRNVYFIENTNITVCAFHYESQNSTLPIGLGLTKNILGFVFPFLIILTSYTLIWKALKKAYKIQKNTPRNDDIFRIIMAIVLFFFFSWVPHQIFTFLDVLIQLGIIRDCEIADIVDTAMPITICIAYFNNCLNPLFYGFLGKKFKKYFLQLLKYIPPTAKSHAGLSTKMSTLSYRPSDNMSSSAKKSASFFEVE
Outline: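 Membranes from cultured rat aortic smooth muscle cells (passages 5-20, DMEM with 15% FCS). 20-60 μg protein incubated 60 min at 25 or 30 °C with radiotracer (150 pM) and varying unlabeled competitor concentrations. Bound/free separated by filtration, filter radioactivity counted. Nonspecific binding defined with 1 μM unlabeled AII. IC50 from four-parameter logistic fit. Duplicate tests.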

[2] = target: T1, Type-1 angiotensin II receptor B; test: Binding affinity against angiotensin II receptor in rat smooth muscle cell preparations
Outline: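 Membranes from cultured rat aortic smooth muscle cells (passages 5-20, DMEM with 15% FCS). Bound/free separated by filtration, filter radioactivity counted. Nonspecific binding defined with 1 μM unlabeled AII. IC50 from four-parameter logistic fit. Duplicate tests.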

Row | Compound | pIC50 (Oryctolagus cuniculus) | pIC50 [1] | pIC50 [2]
1 | CCCCc1nc(CO)c(Cl)n1Cc1ccc2c(c1)CCC(C)(C(=O)O)C2 (stereo not given) | 5.57 | – | 5.55
2 | CCCCc1nc(Cl)c(CO)n1Cc1ccc2cc(-c3nn[nH]n3)ccc2c1 | 5.80 | – | 6.22
3 | CCCCc1nc(Cl)c(CO)n1Cc1cccc2cc(-c3nnn[nH]3)ccc12 | 5.59 | – | 5.39
4 | CCCCc1nc(Cl)c(CO)n1Cc1ccc2ccc(-c3nn[nH]n3)cc2c1 | – | 4.70 | –
5 | CCCCc1nc(Cl)c(CO)n1Cc1ccc2c(c1)CCC(c1nnn[nH]1)C2 (stereo not given) | 5.72 | – | 5.27
6 | CCCCc1nc(Cl)c(CO)n1Cc1ccc2c(c1)CCC(C)(C(=O)O)C2 (stereo not given) | 5.66 | – | –

Further lines, results first:

Row | pIC50 (Oryctolagus cuniculus) | pIC50 [1] | pIC50 [2] | Compound
7 | 6.25 | – | – | CCCCc1nc(CO)c(Cl)n1Cc1ccc2c(c1)CCC(c1nnn[nH]1)C2 (stereo not given)
8 | 6.92 | 6.70 | – | CCCCc1nc(CO)c(Cl)n1Cc1ccc2cc(-c3nnn[nH]3)ccc2c1
9 | 6.15 | – | 5.96 | CCCCc1nc(Cl)c(CO)n1Cc1cccc2c(-c3nn[nH]n3)cccc12
10 | 6.52 | – | 5.96 | CCCCc1nc(CO)c(Cl)n1Cc1ccc2c(c1)CCC(C(=O)O)C2 (stereo not given)
11 | 7.62 | – | – | CCCCc1nc(Cl)c(CO)n1Cc1ccc(-c2ccccc2-c2nnn[nH]2)cc1 [LOSARTAN]
12 | 5.92 | – | 5.05 | CCCCc1nc(Cl)c(CO)n1Cc1ccc2c(c1)CCC(C(=O)O)C2 (stereo not given)
